Experimental findings from ChEMBL document CHEMBL3526125, “P-glycoprotein increases portal bioavailability of loperamide in mouse by reducing first-pass intestinal metabolism” (Drug Metab Dispos, 2013) are described below.

Data set [1] is described as follows: AUC (0 to 240 mins) in P-gp competent CF-1 mouse plasma at 0.94 mg/kg through oral gavage. Type of data set: ADME, organism-based. More on the design: time < 4 hr, dose 0.94 mg/kg, route oral. A digest of the protocol: (§1)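 Male CF-1 (P-gp competent) or Mdr1a1-/- mice, overnight-fasted, on ketamine/xylazine anesthesia held at 37°C, portal vein-cannulated. Loperamide 0.23, 0.47 or 0.95 mg/kg by oral gavage in 300 µL 0.9% NaCl with 1% EtOH. Serial 20 µL portal blood samples over 240 min. Plasma loperamide quantified by LC-MS/MS. AUC0–240 min reported as mean ± SD, n=6.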

For data set [2], the system named is CYP3A. As to the kind of experiment: Drug metabolism in P-gp competent CF-1 mouse intestine assessed as CYP3A-mediated […] by LC-MS/MS analysis. Type of data set: ADME, tissue-based. A digest of the protocol:
(§2)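 Jejunum from fasted CF-1 or Mdr1a1-/- mice mounted in diffusion chambers in oxygenated KBR at 37°C; tissue used if TEER ≥250 Ω·cm². Apical loperamide 0.75–125 µM in KBR with 0.1% EtOH for 90 min. Monodemethyl- plus didemethyl-loperamide summed across tissue, AP and BL by LC-MS/MS. Fitted to Michaelis–Menten for Vmax and Km. n=3 mice × 4 tissues.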

A short description of data set [3]: Portal bioavailability in P-gp competent CF-1 mouse at 0.23 mg/kg through oral gavage. Type of data set: ADME, organism-based. The conditions noted are these: in vivo. A digest of the protocol: (§3)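 Portal vein-cannulated, anesthetized CF-1 or Mdr1a1-/- mice given oral loperamide 0.23, 0.47 or 0.94 mg/kg. Portal and systemic plasma converted to blood concentration using a blood:plasma ratio of 0.71. M_portal = Q_portal (1.45 mL/min) × AUC_portal(0–4 h). M_systemic is subtracted to give M_absorbed, and F_G = M_absorbed/dose. n=6.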

A short description of data set [4]: Portal bioavailability in P-gp deficient CF-1 mouse at 0.23 mg/kg through oral gavage by LC-MS/MS analysis in presence of 1 mM ABT CYP3A inhibitor. Type of data set: ADME, organism-based. The settings on record: in vivo. The gist of the method:
(§4)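 Mice received oral ABT 50 mg/kg 3 h before study, plus another 50 mg/kg co-administered with loperamide 0.23 mg/kg in 300 µL 0.9% NaCl with 1% EtOH. Portal and jugular sampling over 240 min. F_G = (portal minus systemic-returned mass)/dose, using portal flow 1.45 mL/min and blood:plasma ratio 0.71. n=6.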

A short description of data set [5]: Portal bioavailability in P-gp deficient CF-1 mouse at 0.47 mg/kg through oral gavage. The settings on record: in vivo. Type of data set: ADME, organism-based. The gist of the method:
as §3

Data set [6] can be described thus: AUC in P-gp deficient CF-1 mouse plasma at 0.23 mg/kg through systemic exposure. Type of data set: ADME, organism-based. Further details: dose 0.23 mg/kg. A digest of the protocol:
(§5)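 Overnight-fasted, ketamine/xylazine-anesthetized CF-1 or Mdr1a1-/- mice with jugular vein cannulae. Loperamide 0.23 or 0.47 mg/kg by oral gavage in 300 µL 0.9% NaCl with 1% EtOH. Jugular blood (20 µL) taken at 10, 30, 60, 120, 180 and 240 min. Plasma loperamide measured by LC-MS/MS. AUC0–240 min, n=6.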

Data set [7] in a line: AUC in P-gp competent CF-1 mouse plasma at 0.23 mg/kg through systemic exposure. Type of data set: ADME, organism-based. Further details: dose 0.23 mg/kg. The gist of the method:
as §5

Data set [8] is described as follows: Portal bioavailability in P-gp competent CF-1 mouse at 0.23 mg/kg through oral gavage by LC-MS/MS analysis in presence of 1 mM ABT CYP3A inhibitor. Type of data set: ADME, organism-based. The conditions noted are these: in vivo. The gist of the method: as §4
Data set [9] in a line: AUC (0 to 240 mins) in P-gp deficient CF-1 mouse plasma at 0.47 mg/kg through oral gavage. Type of data set: ADME, organism-based. Further details: time < 4 hr, dose 0.47 mg/kg, route oral. A digest of the protocol:
as §1

Data set [10] in a line: Portal bioavailability in P-gp deficient CF-1 mouse at 0.23 mg/kg through oral gavage. Type of data set: ADME, organism-based. The conditions noted are these: in vivo. The gist of the method:
as §3

Data set [11] in a line: Drug metabolism in P-gp deficient CF-1 mouse intestine assessed as CYP3A-mediated metabolite formation […]. Type of data set: ADME, tissue-based. The conditions noted are these: excised jejunum tissue.
Data set [12] relates to CYP3A. Kind of data set: Drug metabolism in P-gp deficient CF-1 mouse intestine assessed as CYP3A-mediated […] by LC-MS/MS analysis. Type of data set: ADME, tissue-based. A digest of the protocol:
as §2

Data set [13] is described as follows: AUC in P-gp deficient CF-1 mouse plasma at 0.47 mg/kg through systemic exposure. Type of data set: ADME, organism-based. Further details: dose 0.47 mg/kg. The gist of the method: as §5
Data set [14] can be described thus: AUC (0 to 240 mins) in P-gp deficient CF-1 mouse plasma at 0.23 mg/kg through oral gavage. Type of data set: ADME, organism-based. Further details: time < 4 hr, dose 0.23 mg/kg, route oral. The gist of the method:
as §1

Data set [15] can be described thus: AUC (0 to 240 mins) in P-gp deficient CF-1 mouse plasma at 0.94 mg/kg through oral gavage. Type of data set: ADME, organism-based. More on the design: time < 4 hr, dose 0.94 mg/kg, route oral. The gist of the method:
as §1

The nature of data set [16]: AUC in P-gp competent CF-1 mouse plasma at 0.47 mg/kg through systemic exposure. Type of data set: ADME, organism-based. Further details: dose 0.47 mg/kg. A digest of the protocol: as §5
Data set [17] in a line: AUC (0 to 240 mins) in P-gp competent CF-1 mouse plasma at 0.23 mg/kg through oral gavage. More on the design: time < 4 hr, dose 0.23 mg/kg, route oral. Type of data set: ADME, organism-based. A digest of the protocol:
as §1

Data set [18] is described as follows: Drug metabolism in P-gp competent CF-1 mouse intestine assessed as CYP3A-mediated metabolite formation […]. Type of data set: ADME, tissue-based. The settings on record: excised jejunum tissue.
Data set [19] can be described thus: AUC (0 to 240 mins) in P-gp competent CF-1 mouse plasma at 0.47 mg/kg through oral gavage. Type of data set: ADME, organism-based. Further details: time < 4 hr, dose 0.47 mg/kg, route oral. A digest of the protocol:
as §1

Data set [20] can be described thus: Portal bioavailability in P-gp competent CF-1 mouse at 0.47 mg/kg through oral gavage. The conditions noted are these: in vivo. Type of data set: ADME, organism-based. A digest of the protocol:
as §3

Data set [21] in a line: Portal bioavailability in P-gp deficient CF-1 mouse at 0.94 mg/kg through oral gavage. Type of data set: ADME, organism-based. The settings on record: in vivo. A digest of the protocol:
as §3

A short description of data set [22]: AUC (0 to 120 mins) in P-gp competent CF-1 mouse plasma at 0.4 mg/kg through oral gavage in presence of 1 mM ABT CYP3A inhibitor. Type of data set: ADME, organism-based. More on the design: time < 2 hr, dose 0.4 mg/kg, route oral.
Data set [23] in a line: Drug metabolism in P-gp deficient CF-1 mouse intestine assessed as CYP3A-mediated metabolite formation measured per cm'2 of tissue by LC-MS/MS analysis in presence of 100 uM Cyp3a oxidative metabolism inhibitor troleandomycin. Type of data set: ADME, tissue-based.
Data set [24] is described as follows: AUC (0 to 120 mins) in P-gp competent CF-1 mouse plasma at 0.4 mg/kg through oral gavage. Type of data set: ADME, organism-based. More on the design: time < 2 hr, dose 0.4 mg/kg, route oral. A digest of the protocol: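 Mice were anaesthetised with IP ketamine 140 mg/kg and xylazine 15 mg/kg, kept at 37°C, and portal vein-cannulated. Pretreatment was saline or oral ABT at 50 mg/kg. Portal-circulation AUC0–120 min was calculated.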

Data set [25] is described as follows: Drug metabolism in P-gp competent CF-1 mouse intestine assessed as CYP3A-mediated metabolite formation measured per cm'2 of tissue by LC-MS/MS analysis in presence of 100 uM Cyp3a oxidative metabolism inhibitor troleandomycin. Type of data set: ADME, tissue-based.

As usually defined, the AUC(0-t) is the area under the concentration-time curve up to a stated or last time point. As usually defined, the Km is the concentration of substrate that gives half-maximal velocity. One may read the AUC as the area under the concentration-time curve, a measure of exposure. Turning to `CN(C)C(=O)C(CCN1CCC(O)(c2ccc(Cl)cc2)CC1)(c1ccccc1)c1ccccc1` [LOPERAMIDE], the AUC(0-t) at 4 h is 81.7 ng·h/mL in [1]; 7 ng·h/mL in data set [9]; 1.5 ng·h/mL in [14]; 95 ng·h/mL in [15]; 4.43 ng·h/mL in [17]; 4.48 ng·h/mL in data set [19]. Moreover, the Km with CYP3A [2] was found to be 22 µM; in the data set on CYP3A [12], 4.5 µM. For the same compound, the Fg was 2.6% in data set [3]; 28% in [4]; 1.1% in data set [5]; 3.6% in data set [8]; 0.4% in [10]; 1.7% in data set [20]. For the same compound, in data set [21], the Fg was determined as 17%. Besides, the AUC was 1.03 ng·h/mL in [6], 0.933 ng·h/mL in [7], 4.33 ng·h/mL in data set [13] and 0.517 ng·h/mL in data set [16]. For the same compound, the values for the Vmax in data set [11] and in data set [18] were 30 pmol/min/cm² and 31 pmol/min/cm², respectively.
For `C[C@]12CC[C@H]3[C@@H](CCC4=CC(=O)CC[C@@]43C)[C@@H]1CC[C@@H]2O` [TESTOSTERONE], the values for the AUC(0-t) at 2 h in [22] and in data set [24] were 1 ng·h/mL and 43.3 ng·h/mL, respectively. The Vmax in data set [23] and in [25] was 0.5 pmol/min each time.
